Test results reported in publication PMC5824357 (RNA, 2018).
Ends that are not written are not given here. MBP = not defined here; MS2 = not defined here; HA = not defined here

Assays:
[1] = tested on: β-globin-6xMS2bs reporter; experiment: Tethering assay in human HEK293T cells; assay type: cell-based; settings: MS2-HA-tagged, three independent experiments
endogenous CAF40 = experiment: SBP pull-down in HEK293T cells, CAF40; assay type: binding, human; settings: V5-SBP-tagged, wild-type HEK293T, RNaseA
Method in brief: (§1)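 HEK293T cells expressed V5-SBP-tagged full-length test protein, with V5-SBP-MBP as negative control. SBP pull-down from lysates was done in the presence of RNaseA. Input (1.5% of V5-SBP proteins, 1% of endogenous CCR4–NOT subunits) and bound fractions (10% and 30%, respectively) were analysed by western blotting with ECL detection.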

endogenous NOT2 = experiment: SBP pull-down in HEK293T cells, NOT2; assay type: binding, human
Method in brief: as §1

CCR4 (GFP-tagged) = experiment: Coimmunoprecipitation in S2 cells, CCR4; assay type: binding, Drosophila melanogaster; settings: HA-tagged Bam, S2 cell lysates, RNaseA
endogenous NOT3 = experiment: SBP pull-down in HEK293T cells, NOT3; assay type: binding, human
Method in brief: as §1

Hs CN9BD–CAF40 complex = experiment: In vitro MBP pull-down, human CN9BD–CAF40; assay type: binding; settings: MBP-tagged proteins, amylose resin, 50 mM HEPES pH 7.5, 200 mM NaCl, 2 mM DTT, 1 h; SDS-PAGE, Coomassie
Method in brief: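 The Hs complex was MBP-NOT1-CN9BD (V1351–L1588) co-expressed in E. coli with His6-CAF40 (R19–E285), purified on amylose, tags removed by HRV3C, then heparin and gel filtration. MBP (20 µg, control) or MBP fusion (40 µg) was incubated 1 h with equimolar complex and amylose resin. Beads were washed five times, eluted with 25 mM maltose, TCA-precipitated and analysed by SDS-PAGE/Coomassie.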

[2] = tested on: Dm NOT1-CN9BD–CAF40 complex (containing CAF40 V186E or 2xMut); experiment: In vitro MBP pull-down, Dm CN9BD–CAF40 with CAF40 mutants; assay type: binding, Drosophila melanogaster; settings: MBP-tagged Bam, pH 7.5, 1 h
Method in brief: (§2)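 Proteins were expressed in E. coli BL21 (DE3) Star overnight at 20°C. Tethered-protein constructs carried an N-terminal MBP tag and were purified by amylose resin, anion exchange and gel filtration. MBP (20 µg, negative control) or MBP fusion (40 µg) was incubated 1 h with equimolar purified CCR4–NOT modules plus amylose resin. Beads were washed five times and eluted with 25 mM maltose. Eluates were TCA-precipitated and analysed by SDS-PAGE/Coomassie.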

HA-tagged CCR4 = experiment: SBP pull-down in HEK293T cells, CCR4; assay type: binding
Method in brief: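 Control or CAF40-null HEK293T cells coexpressed HA-CCR4 with V5-SBP-tagged full-length test protein or V5-SBP-MBP negative control. SBP pull-down was done in lysates containing RNaseA. Input (1.5% V5-SBP proteins, 1% CCR4–NOT subunits) and bound (10% and 30%) fractions were western blotted with ECL detection.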

Hs CCR4-NOT subcomplexes = experiment: In vitro MBP pull-down, other Hs CCR4–NOT subcomplexes; assay type: binding, human; settings: NOT1-10-11 module, catalytic module, CD, NOT3 N-terminal coiled coil, MBP-tagged Bam, pH 7.5, 1 h
Method in brief: as §2

NOT3 (GFP-tagged) = experiment: Coimmunoprecipitation in S2 cells, NOT3; assay type: binding, Drosophila melanogaster; settings: HA-tagged Bam, S2 cell lysates, RNaseA
Dm CAF40 (V186E) = experiment: Coimmunoprecipitation in S2 cells, CAF40 V186E; assay type: binding, Drosophila melanogaster; settings: HA-tagged Bam, S2 cell lysates, RNaseA
NOT1 (GFP-tagged) = experiment: Coimmunoprecipitation in S2 cells, NOT1; assay type: binding, Drosophila melanogaster; settings: HA-tagged Bam, S2 cell lysates, RNaseA
F-Luc-5BoxB-A95C7-HhR = experiment: Tethering assay in S2 cells, F-Luc-5BoxB-A95C7-HhR reporter; assay type: cell-based, Drosophila melanogaster
F-Luc-5BoxB mRNA [3] = experiment: mRNA half-life in S2 cells after actinomycin D; assay type: cell-based, Drosophila melanogaster; settings: actinomycin D 5 µg/ml; northern blot
Method in brief: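 S2 cells were Effectene-transfected with F-Luc-5BoxB reporter, R-Luc control and λN-HA-tagged test protein. Three days post-transfection they were treated with actinomycin D (5 µg/ml final) and collected at successive time points. Reporter mRNA remaining was measured by northern blotting of total RNA.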

NOT2 (GFP-tagged) = experiment: Coimmunoprecipitation in S2 cells, NOT2; assay type: binding, Drosophila melanogaster; settings: HA-tagged Bam, S2 cell lysates, RNaseA
F-Luc-5BoxB mRNA [4] = experiment: Tethering assay in S2 cells, F-Luc-5BoxB reporter; assay type: cell-based, Drosophila melanogaster
Dm CAF40 (GFP-tagged) = experiment: Coimmunoprecipitation in S2 cells, CAF40; assay type: binding, Drosophila melanogaster; settings: HA-tagged Bam, S2 cell lysates, RNaseA
[5] = tested on: catalytic module (containing Hs CCR4a); experiment: In vitro MBP pull-down, Hs catalytic module; assay type: binding, human; settings: recombinant proteins
endogenous NOT1 = experiment: SBP pull-down in HEK293T cells, NOT1; assay type: binding, human
Method in brief: as §1

[6] = tested on: Dm NOT1-CN9BD–CAF40 complex; experiment: In vitro MBP pull-down, Dm CN9BD–CAF40; assay type: binding, Drosophila melanogaster; settings: MBP-tagged proteins, amylose resin, 50 mM HEPES pH 7.5, 200 mM NaCl, 2 mM DTT, 1 h; SDS-PAGE, Coomassie
Method in brief: as §2

[7] = V5-SBP-tagged, wild-type HEK293T, RNaseA

Molecule: CBM alone fused to MBP: MS2-HA-MBP-Bam 13–36 ({MS2-HA-MBP}-DDQQLDHNFKQMEEHLALMVEGNE; reading uncertain; UniProt P22745 13-36, looked up, fragment)
- degradation/repression of β-globin-6xMS2bs reporter [1]: as active as full-length Bam

B1: Bam: Drosophila melanogaster Bag-of-marbles, Uniprot P22745, residues 1–442, variously tagged (protein)
chain: MLNARDVCPEGNDDQQLDHNFKQMEEHLALMVEGNENEDPRKATCEYEDTNEDGATCTSGVLSEIQENFGRLRLCDVTAPLLEFHGLDCLQQIQKRSRHFAFDGSPAKKSRSGGVLVTGPKQKQLQKENVWNRKSKGSASADNIEKLPITIEKLHMIGLHGDCLEHNAVLRLMNLFRSLHDHLTADLGFSRQNSMPSDYLFDMPVKSTMPKSLNVRYQLQVLCTKVERFLVQQRRTLEANRHFDFEKYDECDKLLKGFASYLDNFKLLLKPKMRNRNGNSGSNADKFHTQRMERLLIGLRDWIKAAHLSVHVFNWEMDLEHRYSGAMTESHKSLNERAILLSGAELRAAEARGISAEDLFIAQRYKLGGPIYCVLEQHEFLSALIANPETYFPPSVVAICGPQKLGAVSMEQPSASEEEFEETEEVPSSPPRHTGRVPRFRS
modifications: left off: MBP, N-terminal, kept
- pull-down of endogenous CAF40 (endogenous CAF40): pulled down all of the tested subunits
- pull-down of endogenous NOT2, CAF40-null cells (endogenous NOT2; CAF40-null HEK293T): did not interact with endogenous NOT1, NOT2 and NOT3
- pull-down of endogenous NOT2 (endogenous NOT2; [7]): pulled down all of the tested subunits
- coimmunoprecipitation with CCR4 (CCR4 (GFP-tagged)): interacted with NOT1, NOT2, NOT3, CCR4, and CAF40
- pull-down of endogenous NOT3, CAF40-null cells (endogenous NOT3; CAF40-null HEK293T): did not interact with endogenous NOT1, NOT2 and NOT3
- pull-down of endogenous NOT3 (endogenous NOT3; [7]): pulled down all of the tested subunits
- interaction in pull-down (Hs CN9BD–CAF40 complex): interacted only with the CN9BD–CAF40 module
- disruption of interaction by V186E substitution in CAF40 ([2]; CAF40 V186E): sufficient to disrupt the interaction with Bam in vitro
- disruption of interaction by 2xMut in CAF40 ([2]; CAF40 Y139D, G146W (2xMut)): sufficient to disrupt the interaction with Bam in vitro
- pull-down of HA-tagged CCR4, CAF40-null cells (HA-tagged CCR4; CAF40-null HEK293T): did not interact
- pull-down of HA-tagged CCR4 (HA-tagged CCR4; [7]): as well as HA-tagged CCR4
- interaction in pull-down with any other subcomplex (Hs CCR4-NOT subcomplexes): not with any other subcomplex
- coimmunoprecipitation with NOT3 (NOT3 (GFP-tagged)): interacted with NOT1, NOT2, NOT3, CCR4, and CAF40
- coimmunoprecipitation with CAF40 V186E (Dm CAF40 (V186E)): sufficient to abolish binding to full-length Bam in cell lysates
- coimmunoprecipitation with NOT1 (NOT1 (GFP-tagged)): interacted with NOT1, NOT2, NOT3, CCR4, and CAF40
- repression of deadenylation-resistant reporter (F-Luc-5BoxB-A95C7-HhR): repressed the expression of this reporter in S2 cells
- mRNA half-life (F-Luc-5BoxB mRNA [3]): shortening of the mRNA half-life
- coimmunoprecipitation with NOT2 (NOT2 (GFP-tagged)): interacted with NOT1, NOT2, NOT3, CCR4, and CAF40
- tethering activity in CAF40-depleted cells (F-Luc-5BoxB mRNA [4]; CAF40 KD (∼10% of control levels)): partially suppressed Bam activity
- repression in CAF40-depleted cells complemented with CAF40 V186E (F-Luc-5BoxB mRNA [4]; CAF40 KD + CAF40 V186E): not by expression of the CAF40 V186E mutant
- repression in CAF40-depleted cells complemented with wild-type CAF40 (F-Luc-5BoxB mRNA [4]; CAF40 KD + wild-type CAF40): restored by transient expression of wild-type CAF40
- F-Luc-5BoxB mRNA degradation in DCP2-depleted cells (F-Luc-5BoxB mRNA [4]; DCP2 knockdown, DCP2 E361Q overexpressed): impaired
- F-Luc activity in DCP2-depleted cells (F-Luc-5BoxB mRNA [4]; DCP2 knockdown, DCP2 E361Q overexpressed, F-Luc activity): not restored
- tethering activity in cells overexpressing CAF40 V186E (F-Luc-5BoxB mRNA [4]; GFP-CAF40 V186E overexpressed): suppressed in cells overexpressing the CAF40 V186E mutant
- tethering activity in cells overexpressing CAF40 wild-type (F-Luc-5BoxB mRNA [4]; GFP-CAF40 wild-type overexpressed): not when CAF40 wild-type was overexpressed
- F-Luc-5BoxB mRNA degradation after NOT1 depletion (F-Luc-5BoxB mRNA [4]; NOT1-depleted S2 cells): partially suppressed degradation of F-Luc-5BoxB mRNA
- coimmunoprecipitation with CAF40 (Dm CAF40 (GFP-tagged)): interacted with NOT1, NOT2, NOT3, CCR4, and CAF40
- direct interaction with the catalytic module [5]: did not observe a direct interaction
- displacement of CAF1-NOT1 subcomplex from CCR4a [5]: did not competitively displace the CAF1-NOT1 subcomplex from CCR4a
- pull-down of endogenous NOT1, CAF40-null cells (endogenous NOT1; CAF40-null HEK293T): did not interact with endogenous NOT1, NOT2 and NOT3
- pull-down of endogenous NOT1 (endogenous NOT1; [7]): pulled down all of the tested subunits
- interaction in pull-down [6]: also interacted with the Dm CN9BD–CAF40 module
